The subject of experiment [1] is Escherichia coli. Briefly: Antimicrobial activity against Escherichia coli 1411 after 18 hrs by broth microdilution method. The note with it: Escherichia coli, 1411, 18 h. The experiment is classed as functional. For orientation: In broth dilution the organism is exposed to a series of concentrations in liquid medium.
Experiment [2] is described as follows: Inhibition of Escherichia coli DdlB assessed as residual activity of the enzyme assessed as orthophosphate formation after 20 mins by malachite green reagent method.
In experiment [3] the test system is Staphylococcus aureus. Briefly: Effect on membrane integrity in Staphylococcus aureus SH1000 at four times MIC after 10 mins by BacLight assay. In kind it is functional.
In experiment [4] the test system is Staphylococcus aureus. Briefly: Antimicrobial activity against Staphylococcus aureus SH1000 after 18 hrs by broth microdilution method. In kind it is functional. Particulars: SH1000, 18 h.
Experiment [5] deals with Escherichia coli. Briefly: Antimicrobial activity against AcrAB-deficient Escherichia coli SM1411 after 18 hrs by broth microdilution method. In kind it is functional. Particulars: SM1411, 18 h.
In experiment [6] the test system is Escherichia coli. Briefly: Inhibition of Escherichia coli DdlB assessed as residual activity of the enzyme assessed as orthophosphate formation at 250 uM after 20 mins by malachite green reagent method. In short, it runs like this: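 Purified His-tagged E. coli DdlB, diluted in 50 mM Hepes pH 7.2 with 1 mM DTT. Reaction at 37 °C in 50 mM Hepes pH 8.0, 3.25 mM MgCl2, 6.5 mM (NH4)2SO4, D-Ala, ATP and 5% DMSO. Incubated 20 min, then malachite green reagent added and A650 read after 5 min. Duplicates, with parallel testing in 0.005% Triton X-114.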

For experiment [7], the system named is Staphylococcus aureus. Briefly: Antimicrobial activity against Staphylococcus aureus 8325-4 after 18 hrs by broth microdilution method. In kind it is functional. Particulars: 8325-4, 18 h. A digest of the protocol:
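Broth microdilution MIC following British Society for Antimicrobial Chemotherapy guidelines, run against S. aureus […] 8325-4.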

pIC50: −log10 of the molar value. In brackets after ≈: the same amount, converted by molar mass.

As to `Cc1c2ccncc2c(C)c2c1[nH]c1cc(F)ccc12`, the results for the MIC in experiment [1], in experiment [4] and in experiment [5] were more than 256 µg/mL, 4 µg/mL (≈ 15.1 µM) and 8 µg/mL (≈ 30.3 µM), respectively. Further, the pIC50 (commonly the negative decadic logarithm of the IC50, by convention in mol/L) in experiment [2] is 3.99. The same compound showed an Activity in experiment [3] of 42.8%.
Take `Cc1c2cnccc2c(C)c2c1c1ccc(F)cc1n2C`: the MIC in experiment [1], in experiment [4] and in experiment [5] was more than 256 µg/mL throughout. Besides, the negative logarithm of the IC50 (pIC50) in experiment [2] is 4.05.
For the compound `CCN(CC)Cc1cc2[nH]c3c4ccc(Cl)cc4ncc3c2cc1OC.Cl.Cl.Cl`, the MIC in experiment [1], in experiment [4] and in experiment [5] was more than 256 µg/mL each time. The pIC50 in experiment [2] is 3.48.
Regarding `CCN(CC)Cc1cc2[nH]c3c4ccc(Cl)cc4ncc3c2cc1OC`, the figures for the MIC in experiment [1], in experiment [4] and in experiment [5] were 256 µg/mL (≈ 696 µM), 256 µg/mL (≈ 696 µM) and 32 µg/mL (≈ 87 µM), respectively. Moreover, the negative logarithm of the IC50 (pIC50) in experiment [2] was 3.21.
Take `CCc1cccc2c1[nH]c1c(C)c3ccncc3c(C)c12`: the MIC (usually the least concentration at which growth counts as inhibited) in experiment [1] is more than 256 µg/mL; in experiment [4], 8 µg/mL (≈ 29.2 µM); in experiment [5], more than 256 µg/mL. The pIC50 in experiment [2] was 3.90. Besides, the Activity in experiment [3] was determined as 34.2%.
With `CCN(CC)Cc1cc(Nc2c3ccc(Cl)cc3nc3ccc(OC)cc23)ccc1O`, the MIC in experiment [1] turned out to be 256 µg/mL (≈ 587 µM); in experiment [4], 128 µg/mL (≈ 294 µM); in experiment [5] it was 128 µg/mL (≈ 294 µM). Moreover, the Activity in experiment [6] came to 46%. Moreover, the pIC50 in experiment [2] is 3.49.
For `COc1ccc2nc3cc(Cl)ccc3c(Nc3ccc(O)c(CN(CCCl)CCCl)c3)c2c1`, the Activity in experiment [6] was 22%.
For the compound `Cc1c2cnccc2c(C)c2c1c1cc(Br)ccc1n2C`, in experiment [2], the pIC50 was 3.53.
With `CCN(CC)Cc1cc(Nc2c3ccc(Cl)cc3nc3c(OC)ccc(Cl)c23)ccc1O`, the MIC in experiment [1], in experiment [4] and in experiment [5] was more than 256 µg/mL throughout. The Activity in experiment [6] was determined as 40%. Also, the negative logarithm of the IC50 (pIC50) in experiment [2] was 3.92.
Turning to `COc1cc(NCCCNc2c3ccc(Cl)cc3nc3ccc(OC)cc23)c2ncccc2c1`, the figures for the MIC in experiment [1], in experiment [4] and in experiment [5] were more than 256 µg/mL, 256 µg/mL (≈ 541 µM) and more than 256 µg/mL, respectively. In experiment [6], the Activity came out at 13%. For the same compound, the pIC50 in experiment [2] was 4.05.
For `Cc1c2ccncc2c(C)c2c1[nH]c1ccc(Br)cc12`, the MIC is more than 256 µg/mL in experiment [1], 16 µg/mL (≈ 49.2 µM) in experiment [4] and 16 µg/mL (≈ 49.2 µM) in experiment [5]. In experiment [2], the pIC50 was 4.07. The compound also registered an Activity in experiment [3] of 49.6%.
For `COc1ccc2nc3cc(Cl)ccc3c(Nc3ccc(O)c(CN4CCCC4)c3)c2c1`, the MIC in experiment [1] was 256 µg/mL (≈ 590 µM); in experiment [4], 64 µg/mL (≈ 147 µM); in experiment [5], 256 µg/mL (≈ 590 µM). In experiment [6], the Activity is 20%. Besides, the negative logarithm of the IC50 (pIC50) in experiment [2] was 3.99.
In the case of `Cc1c2cc[n+](C)cc2c(C)c2c1[nH]c1ccc(Br)cc12.[I-]`, the values for the MIC in experiment [1], in experiment [4] and in experiment [5] were 16 µg/mL, 8 µg/mL and 4 µg/mL, respectively. Also, in experiment [2], the pIC50 is 4.64. Besides, in experiment [3], the Activity is on record as 29.8%.
As for `COc1ccc2[nH]c3c(C)c4cc[n+](C)cc4c(C)c3c2c1.[I-]`, the MIC in experiment [1] turned out to be 256 µg/mL; in experiment [4], 32 µg/mL; in experiment [5], 8 µg/mL. Besides, the negative-log IC50 (pIC50) in experiment [2] was 4.19. The compound also gave an Activity in experiment [3] of 16%.
Regarding `COc1ccc2[nH]c3c(C)c4ccncc4c(C)c3c2c1`, the MIC in experiment [1], in experiment [4] and in experiment [5] was more than 256 µg/mL in each case. For the same compound, in experiment [2], the pIC50 is 4.22.
As to `COc1cc2c(cc1CN(C)C)[nH]c1c3ccc(Cl)cc3ncc21`, the MIC is 128 µg/mL (≈ 377 µM) in experiment [1], 256 µg/mL (≈ 753 µM) in experiment [4] and 32 µg/mL (≈ 94.2 µM) in experiment [5].
In the case of `Cc1c2cc[n+](C)cc2c(C)c2c1[nH]c1ccccc12.[I-]`, the results for the MIC in experiment [1], in experiment [4] and in experiment [5] were 64 µg/mL, 16 µg/mL and 4 µg/mL, respectively. For the same compound, in experiment [2], the pIC50 is 4.34. In experiment [3], this compound came in with an Activity of 37.3%.
As for `COc1ccc2c(c1)c1c(C)c3cnccc3c(C)c1n2CCCN`, the MIC in experiment [1] was 32 µg/mL (≈ 96 µM); in experiment [7], 32 µg/mL (≈ 96 µM); in experiment [5], 8 µg/mL (≈ 24 µM). The pIC50 in experiment [2] is 4.15.
In the case of `CCCCCCCCN(CCCCCCCC)Cc1cc(Nc2c3ccc(Cl)cc3nc3ccc(OC)cc23)ccc1O`, the Activity in experiment [6] came out at 86%.
Take `CC(=O)[O-].COc1ccc2[nH]c3c(C)c4cc[n+](C)cc4c(C)c3c2c1`: the MIC came out at 256 µg/mL in experiment [1], 64 µg/mL in experiment [4] and 4 µg/mL in experiment [5]. Also, the pIC50 in experiment [2] is 4.05.
With `Cc1c2ccncc2c(C)c2c1[nH]c1ccc(O)cc12`, the MIC in experiment [1] came to 16 µg/mL (≈ 61 µM); in experiment [4], 8 µg/mL (≈ 30.5 µM); in experiment [5], 8 µg/mL (≈ 30.5 µM). Moreover, in experiment [2], the negative-log IC50 (pIC50) is 3.72. Also, the Activity in experiment [3] came to 71.9%.
Regarding `Cc1c2cc[n+](C)cc2c(C)c2c1[nH]c1cc(F)ccc12.[I-]`, the MIC in experiment [1] is more than 256 µg/mL; in experiment [4] it was more than 256 µg/mL; in experiment [5], 4 µg/mL. For the same compound, the pIC50 in experiment [2] was 4.19.
For `COc1cc(Nc2c3ccc(Cl)cc3nc3ccc(OC)cc23)c2ncccc2c1`, the MIC in experiment [1], in experiment [4] and in experiment [5] was more than 256 µg/mL in each case. For the same compound, the Activity in experiment [6] came out at 25%. For the same compound, the pIC50 in experiment [2] is 4.49.
In the case of `COc1ccc2c(c1)c1c(C)c3cnccc3c(C)c1n2C`, the pIC50 in experiment [2] was 3.74.
Consider `COc1ccc2nc3cc(Cl)ccc3c(Nc3ccc(O)c(CN4CCN(C)CC4)c3)c2c1`, for which the MIC is more than 256 µg/mL in experiment [1], 32 µg/mL (≈ 69.1 µM) in experiment [7] and 64 µg/mL (≈ 138 µM) in experiment [5]. In addition, the pIC50 in experiment [2] was 3.79. Moreover, the Activity in experiment [3] is 48.7%.
Consider `C=CCc1cc(Nc2c3ccc(Cl)cc3nc3ccc(OC)cc23)cc(CN(CC)CC)c1O`, for which the results for the MIC in experiment [1], in experiment [4] and in experiment [5] were more than 256 µg/mL, 32 µg/mL (≈ 67.2 µM) and more than 256 µg/mL, respectively. Further, the Activity in experiment [6] stood at 27%; in experiment [3], 47.7%. Also, the pIC50 in experiment [2] is 3.79.
`Cc1c2c[n+](C)ccc2c(C)c2c1c1cc(Br)ccc1n2C.[I-]`: the values for the minimal inhibitory concentration (MIC) in experiment [1], in experiment [4] and in experiment [5] were 32 µg/mL, 2 µg/mL and 1 µg/mL, respectively. Further, the pIC50 in experiment [2] is 4.44. The compound also had an Activity in experiment [3] of 42.4%.
With `COc1ccc2nc3cc(Cl)ccc3c(Nc3ccc(C(O)CCN(C)C)cc3)c2c1` (configuration not stated), the MIC in experiment [1] is more than 256 µg/mL; in experiment [4] it was 256 µg/mL (≈ 587 µM); in experiment [5], 128 µg/mL (≈ 294 µM). For the same compound, the Activity in experiment [6] turned out to be 38%. Moreover, the pIC50 in experiment [2] is 3.87.
On to `COc1ccc2nc3cc(Cl)ccc3c(NCCNc3c4ccc(Cl)cc4nc4ccc(OC)cc34)c2c1`, for which the Activity in experiment [6] amounted to 27%.

The values are drawn from ChEMBL document CHEMBL1817635, “Ellipticines and 9-acridinylamines as inhibitors of D-alanine:D-alanine ligase” (Bioorg Med Chem, 2011).
